The test system of assay [1] is P388. As to the kind of experiment: Antitumor activity against P388 Leukemia from CDF1 female mice evaluated as Median survival time of treated mice at a dose of 0.25 mg/kg/day. Type of assay: functional, Mus musculus. The procedure, abridged: (§1)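 CDF1 female mice (BALB/c × DBA/2) inoculated ip with 10⁶ P388 cells on day 0. Drug given ip in 2% methanol on days 1, 5 and 9. Ten mice per dose group, with a larger control group. Body weight and survival were recorded on days 1 and 5, with toxicity taken as survivors on day 5. Mortality was followed for 30 days to give median survival time.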

Assay [2] concerns P388. As to the kind of experiment: Antitumor activity against P388 Leukemia from CDF1 female mice evaluated as number of survivors on day 5 at a dose of 1 mg/kg/day. Type of assay: functional, Mus musculus. The gist of the method:
as §1

For assay [3], the system named is B16. As to the kind of experiment: Antitumor activity against B16 melanoma from B6 D2 F1 female mice(T/C) was evaluated from the median survival time of treated mice (T) over that of control mice (C) at a dose of 0.25 mg/kg/day. Format: functional, Mus musculus. The procedure, abridged: (§2)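 B6D2F1 female mice (C57BL/6 ♀ × DBA/2 ♂) implanted ip on day 0 with 0.5 mL of B16 tumor suspension (1 g homogenized in 9 mL 0.9% saline). Dosing ip on days 1, 5 and 9. Day-5 survivors give toxicity. Median survival of treated vs control mice gives T/C%, with ≥125% significant.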

Assay [4] has as its system B16. As to the kind of experiment: Antitumor activity against B16 melanoma from B6 D2 F1 female mice evaluated as Median survival time of treated mice at a dose of 0.03 mg/kg/day. Type of assay: functional, Mus musculus. The gist of the method:
as §2

Assay [5] relates to B16. The experiment in a line: Antitumor activity against B16 melanoma from B6 D2 F1 female mice(T/C) was evaluated from the median survival time of treated mice (T) over that of control mice (C) at a dose of 0.50 mg/kg/day. Type of assay: functional, Mus musculus. The gist of the method:
as §2

Assay [6] has as its system B16. The experiment in a line: Antitumor activity against B16 melanoma from B6 D2 F1 female mice(T/C) as median survival time of treated mice (T) over that of control mice (C) at a dose of 0.25 mg/kg/day (repeated ip injections, day 1-9). Type of assay: functional, Mus musculus. The conditions noted are these: route intraperitoneal. The procedure, abridged:
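B16 melanoma homogenate (1 g tumor in 9 mL 0.9% saline), 0.5 mL implanted ip on day 0 in B6D2F1 female mice (C57BL/6 ♀ × DBA/2 ♂). Treatment ip once daily from day 1 to day 9. Toxicity scored as survivors on day 5. Median survival recorded and T/C computed as treated/control median survival, ≥125% significant.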

Assay [7] concerns B16. As to the kind of experiment: Antitumor activity against B16 melanoma from B6 D2 F1 female mice evaluated as Median survival time of treated mice at a dose of 0.50 mg/kg/day. Type of assay: functional, Mus musculus. The gist of the method: as §2
The test system of assay [8] is P388. The experiment in a line: Average weight change of animals between day 1 and day 5 after tumor implementation at a dose of 0.50 mg/kg/day. Format: functional, Mus musculus. The gist of the method: (§3)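 P388 leukemia: CDF1 female mice were inoculated ip with 10⁶ cells on day 0. Treatment in 2% methanol was given ip on days 1, 5 and 9, with 10 mice per group and a larger control group. Body weight was recorded on days 1 and 5 post-implant, and the average change was reported.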

Assay [9] relates to B16. As to the kind of experiment: Antitumor activity against B16 melanoma from B6 D2 F1 female mice evaluated as average weight change of animals between day 1 and day 5 after tumor implementation at a dose of 0.50 mg/kg/day. Type of assay: functional, Mus musculus. The gist of the method: (§4)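 B16 melanoma in B6D2F1 female mice: 0.5 mL of tumor homogenate (1 g in 9 mL 0.9% saline) was given ip on day 0. Ip dosing was on days 1, 5 and 9. The readout was the average body weight change between day 1 and day 5 after tumor implantation.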

In assay [10] the test system is B16. The experiment in a line: Antitumor activity against B16 melanoma from B6 D2 F1 female mice evaluated as the number of survivors on day 5 at a dose of 1 mg/kg/day. Type of assay: functional, Mus musculus. The gist of the method:
as §2

Assay [11] concerns P388. As to the kind of experiment: Antitumor activity against P388 Leukemia from CDF1 female mice evaluated as Median survival time of treated mice at a dose of 0.03 mg/kg/day. Format: functional, Mus musculus. The gist of the method: (§5)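 CDF1 female mice (BALB/c ♀ × DBA/2 ♂) given 10⁶ P388 cells ip on day 0. Drug in 2% methanol given ip on days 1, 5 and 9, 10 mice per group and more controls. Toxicity is survivors on day 5, with weight change between days 1 and 5. Mortality followed 30 days. T/C% is treated over control median survival (NCI method), significant at ≥125%.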

The test system of assay [12] is P388. As to the kind of experiment: Average weight change of animals between day 1 and day 5 after tumor implementation at a dose of 0.25 mg/kg/day. Type of assay: functional, Mus musculus. The procedure, abridged: as §3
The test system of assay [13] is L1210. As to the kind of experiment: In vitro cytostatic activity determined on L1210 leukemia cells at 48 hours. Format: functional. The conditions noted are these: Mus musculus, L1210, 48 h; read-out: ID50 (the source's name). The gist of the method: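 Log-phase L1210 cells were seeded at 0.8 × 10⁵ cells/mL in RPMI 1640 with 20% heat-inactivated horse serum, 2 mmol/L L-glutamine, streptomycin and penicillin. Drugs in ethanol (0.5% final) were tested at several concentrations.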

The subject of assay [14] is B16. The experiment in a line: Antitumor activity against B16 melanoma from B6 D2 F1 female mice evaluated as average weight change of animals between day 1 and day 5 after tumor implementation at a dose of 1 mg/kg/day. Format: functional, Mus musculus. The procedure, abridged:
as §4

The subject of assay [15] is B16. As to the kind of experiment: Antitumor activity against B16 melanoma from B6 D2 F1 female mice evaluated as average weight change of animals between day 1 and day 5 after tumor implementation at a dose of 0.06 mg/kg/day. Type of assay: functional, Mus musculus. The gist of the method: as §4
The test system of assay [16] is B16. As to the kind of experiment: Antitumor activity against B16 melanoma from B6 D2 F1 female mice as average weight change of animals between day 1 and day 5 after tumor implementation at a dose of 0.25 mg/kg/day (repeated ip injections, day 1-9). The settings on record: route intraperitoneal. Format: functional, Mus musculus. The procedure, abridged:
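B6D2F1 female mice (C57BL/6 × DBA/2) were implanted ip on day 0 with 0.5 mL of B16 suspension (1 g tumor homogenized in 9 mL 0.9% saline). Ip treatment was given once daily, day 1 to day 9. Body weight was recorded on days 1 and 5 after implantation, and the mean change per group was reported.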

For assay [17], the system named is P388. The experiment in a line: Antitumor activity against P388 Leukemia from CDF1 female mice evaluated as the number of survivors on day 5 at a dose of 0.75 mg/kg/day. Type of assay: functional, Mus musculus. The procedure, abridged: as §1
Assay [18] has as its system P388. The experiment in a line: Antitumor activity (T/C) was evaluated from the median survival time of treated mice (T) over that of control mice (C) at a dose of 0.03 mg/kg/day. Format: functional, Mus musculus. The gist of the method: as §5
Assay [19] concerns B16. The experiment in a line: Antitumor activity against B16 melanoma from B6 D2 F1 female mice evaluated as Median survival time of treated mice at a dose of 1 mg/kg/day. Type of assay: functional, Mus musculus. The gist of the method:
as §2

Assay [20] deals with P388. The experiment in a line: Average weight change of animals between day 1 and day 5 after tumor implementation at a dose of 0.12 mg/kg/day. Type of assay: functional, Mus musculus. The procedure, abridged:
as §3

Assay [21] deals with B16. The experiment in a line: Antitumor activity against B16 melanoma from B6 D2 F1 female mice evaluated as the number of survivors on day 5 at a dose of 0.06 mg/kg/day. Type of assay: functional, Mus musculus. The procedure, abridged: as §2
The test system of assay [22] is L1210. As to the kind of experiment: Antitumor activity against L1210 Lymphoid Leukemia from CDF1 female mice as average weight change of animals between day 1 and day 5 after tumor implementation at a dose of 0.50 mg/kg/day. Type of assay: functional, Mus musculus. The procedure, abridged:
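CDF1 female mice (BALB/c × DBA/2) received 10⁵ L1210 cells ip on day 0. Drug was dissolved in 2% methanol and given ip on days 1, 5 and 9, to 10 mice per group. Weights were taken on days 1 and 5, and the mean change was reported.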

Assay [23] relates to P388. The experiment in a line: Antitumor activity against P388 Leukemia from CDF1 female mice evaluated as Median survival time of treated mice at a dose of 0.06 mg/kg/day. Type of assay: functional, Mus musculus. The procedure, abridged:
as §5

SMILES strings stand for the structures. ≈ marks a conversion by molar mass, not a printed value.

Turning to `COc1ccc(C[C@H]2C(=O)O[C@H](C)[C@H](NC(=O)[C@@H](CC(C)C)N(C)C(=O)C3CCCN3C(=O)[C@@H](C)O)C(=O)NC(C(C)C)[C@H](O)CC(=O)O[C@@H](C(C)C)C(=O)[C@H](C)C(=O)N[C@@H](CC(C)C)C(=O)N3CCC[C@H]3C(=O)N2C)cc1` (stereo partly drawn) [NORDIDEMNIN], the “median survival time, days” value was 15.7 in the assay on P388 [1]; 19.3 in the assay on B16 [4]; 28 in the assay on B16 [7]; 12.4 in the assay on P388 [11]; 29.3 with B16 [19]; 13.6 in the assay on P388 [23]. The Toxicity with P388 [2], in the assay with B16 [10], in the assay on P388 [17] and in the assay on B16 [21] was 1 in each case. Further, the T/C in the assay on B16 [3] was found to be 142%; in the assay on B16 [5] it was 147%; with B16 [6], 157%; with P388 [18], 112%. Also, the Body weight change in the assay with P388 [8] is -1.2 g; in the assay on B16 [9], -0.9 g; in the assay with P388 [12], -0.7 g; in the assay with B16 [14], 0 g; in the assay with B16 [15] it was 0 g; in the assay on B16 [16] it was -2.1 g. For the same molecule, the Body weight change is -0.7 g in the assay on P388 [20] and -0.9 g in the assay with L1210 [22]. Besides, in the assay on L1210 [13], the IC50 is 1.9 ng/mL (≈ 1.73 nM).

As usually defined, the T/C is the result in the treated group divided by that in the control group, in per cent.

The values above are taken from ChEMBL document CHEMBL1125226, “Antineoplastic activity of didemnin congeners: nordidemnin and modified chain analogues” (1991).
